Measurements published in ChEMBL document CHEMBL1156614, “Discovery of imidazole vinyl pyrimidines as a novel class of kinase inhibitors which inhibit Tie-2 and are orally bioavailable” (Bioorg Med Chem Lett, 2008).

Columns and labels:
[1] = target: Vascular endothelial growth factor receptor 1 (Homo sapiens, UniProt P17948); experiment: Inhibition of recombinant Flt1 expressed in baculovirus-Sf21 system
Summary of the method: (§1)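 Kinase-domain fragments expressed in baculovirus/Sf21 cells. Crude lysates (ice-cold Triton lysis with protease inhibitors, cleared) were diluted 1:200 for Tie-2, 1:400 for KDR and 1:1000 for Flt-1. Reactions ran on synthetic peptide-coated plates in 100 mM Hepes pH 7.4 with 5 µM ATP, 10 mM MnCl2, 0.1 mM vanadate, 0.2 mM DTT and 2.5% final DMSO, at room temperature for 60 min (Tie-2) or 20 min (KDR, Flt-1).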

[2] = target: Vascular endothelial growth factor receptor 2 (Homo sapiens, UniProt P35968); experiment: Inhibition of recombinant KDR expressed in baculovirus-Sf21 system; summary of the method: as §1
Angiopoietin-1 receptor [3] = target: T1, Angiopoietin-1 receptor (Homo sapiens, UniProt Q02763); experiment: Inhibition of recombinant Tie2 expressed in baculovirus-Sf21 system; summary of the method: as §1
Angiopoietin-1 receptor [4] = target: T1, Angiopoietin-1 receptor; experiment: Inhibition of human Tie2 autophosphorylation expressed in CHOK1 cells by ELISA; type: cell-based, CHO-K1
Summary of the method: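 CHO-K1 cells stably expressing human Tie-2 were seeded at 6×10^4 cells/well and grown 3 days in DMEM/G418/10% FCS. Compound was added in DMEM with 1% FCS for 45 min at 37 °C. Cells were lysed on ice, and lysate was captured on a human Tie-2 ELISA plate (2 h, room temperature). Phospho-Tie-2 was detected with a rabbit antibody, then anti-rabbit HRP and colour reagent; read at OD450.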

[5] = Fraction unbound ligand in rat; type: ADME
[6] = Fraction unbound ligand in mouse; type: ADME, organism-based; conditions: in vivo
HUVEC = experiment: Inhibition of growth factor-stimulated proliferation of HUVEC; type: functional, cell-based; conditions: Homo sapiens
Mus musculus = experiment: AUC in mouse at 2 mg/kg by cassette dosing assay; type: ADME, organism-based, Plasma; set-up: dose 2 mg/kg; conditions: in vivo
[7] = Inhibition of p38
[8] = Cmax in mouse at 2 mg/kg by cassette dosing assay; type: ADME, organism-based; set-up: dose 2 mg/kg; conditions: in vivo
[9] = Cmax in mouse at 1 mg/kg, po by cassette dosing assay; type: ADME, organism-based; set-up: dose 1 mg/kg, route oral; conditions: in vivo

Sequence of Vascular endothelial growth factor receptor 2 (P35968 whole entry): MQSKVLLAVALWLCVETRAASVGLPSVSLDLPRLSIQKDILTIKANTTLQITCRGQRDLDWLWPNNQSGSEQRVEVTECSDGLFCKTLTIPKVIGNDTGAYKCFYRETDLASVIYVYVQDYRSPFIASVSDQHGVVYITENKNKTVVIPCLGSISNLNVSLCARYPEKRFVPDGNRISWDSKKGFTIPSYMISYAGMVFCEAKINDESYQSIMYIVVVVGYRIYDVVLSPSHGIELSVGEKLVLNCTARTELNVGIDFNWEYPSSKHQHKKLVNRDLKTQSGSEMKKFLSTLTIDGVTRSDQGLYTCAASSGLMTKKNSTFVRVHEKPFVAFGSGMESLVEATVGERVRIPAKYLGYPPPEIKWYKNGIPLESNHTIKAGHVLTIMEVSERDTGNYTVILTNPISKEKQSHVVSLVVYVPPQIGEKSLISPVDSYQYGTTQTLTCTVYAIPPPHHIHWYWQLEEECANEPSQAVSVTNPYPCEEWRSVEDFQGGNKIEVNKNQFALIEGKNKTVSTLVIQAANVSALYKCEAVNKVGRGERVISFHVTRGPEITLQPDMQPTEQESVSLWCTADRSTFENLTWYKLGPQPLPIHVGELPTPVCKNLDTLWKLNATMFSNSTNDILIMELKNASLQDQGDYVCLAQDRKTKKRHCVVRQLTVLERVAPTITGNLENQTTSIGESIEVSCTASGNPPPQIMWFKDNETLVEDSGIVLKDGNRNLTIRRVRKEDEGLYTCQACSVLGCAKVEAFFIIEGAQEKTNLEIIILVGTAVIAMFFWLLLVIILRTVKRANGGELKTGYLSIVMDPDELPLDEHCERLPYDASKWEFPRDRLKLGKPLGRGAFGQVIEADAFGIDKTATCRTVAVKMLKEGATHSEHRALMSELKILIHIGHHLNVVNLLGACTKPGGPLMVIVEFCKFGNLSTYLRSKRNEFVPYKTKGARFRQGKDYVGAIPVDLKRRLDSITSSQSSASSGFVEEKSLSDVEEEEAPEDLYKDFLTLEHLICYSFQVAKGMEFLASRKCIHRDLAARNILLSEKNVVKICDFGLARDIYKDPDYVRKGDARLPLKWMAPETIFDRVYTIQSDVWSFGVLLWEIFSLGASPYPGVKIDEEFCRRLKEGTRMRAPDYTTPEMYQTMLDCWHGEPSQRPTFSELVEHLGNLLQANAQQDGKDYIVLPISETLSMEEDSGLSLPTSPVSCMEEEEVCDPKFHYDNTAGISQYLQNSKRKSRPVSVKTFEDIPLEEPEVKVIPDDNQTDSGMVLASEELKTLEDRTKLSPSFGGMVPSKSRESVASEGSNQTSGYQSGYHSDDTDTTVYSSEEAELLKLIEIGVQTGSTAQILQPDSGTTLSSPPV
Sequence of Vascular endothelial growth factor receptor 1 (P17948 whole entry, the tested form may be a part): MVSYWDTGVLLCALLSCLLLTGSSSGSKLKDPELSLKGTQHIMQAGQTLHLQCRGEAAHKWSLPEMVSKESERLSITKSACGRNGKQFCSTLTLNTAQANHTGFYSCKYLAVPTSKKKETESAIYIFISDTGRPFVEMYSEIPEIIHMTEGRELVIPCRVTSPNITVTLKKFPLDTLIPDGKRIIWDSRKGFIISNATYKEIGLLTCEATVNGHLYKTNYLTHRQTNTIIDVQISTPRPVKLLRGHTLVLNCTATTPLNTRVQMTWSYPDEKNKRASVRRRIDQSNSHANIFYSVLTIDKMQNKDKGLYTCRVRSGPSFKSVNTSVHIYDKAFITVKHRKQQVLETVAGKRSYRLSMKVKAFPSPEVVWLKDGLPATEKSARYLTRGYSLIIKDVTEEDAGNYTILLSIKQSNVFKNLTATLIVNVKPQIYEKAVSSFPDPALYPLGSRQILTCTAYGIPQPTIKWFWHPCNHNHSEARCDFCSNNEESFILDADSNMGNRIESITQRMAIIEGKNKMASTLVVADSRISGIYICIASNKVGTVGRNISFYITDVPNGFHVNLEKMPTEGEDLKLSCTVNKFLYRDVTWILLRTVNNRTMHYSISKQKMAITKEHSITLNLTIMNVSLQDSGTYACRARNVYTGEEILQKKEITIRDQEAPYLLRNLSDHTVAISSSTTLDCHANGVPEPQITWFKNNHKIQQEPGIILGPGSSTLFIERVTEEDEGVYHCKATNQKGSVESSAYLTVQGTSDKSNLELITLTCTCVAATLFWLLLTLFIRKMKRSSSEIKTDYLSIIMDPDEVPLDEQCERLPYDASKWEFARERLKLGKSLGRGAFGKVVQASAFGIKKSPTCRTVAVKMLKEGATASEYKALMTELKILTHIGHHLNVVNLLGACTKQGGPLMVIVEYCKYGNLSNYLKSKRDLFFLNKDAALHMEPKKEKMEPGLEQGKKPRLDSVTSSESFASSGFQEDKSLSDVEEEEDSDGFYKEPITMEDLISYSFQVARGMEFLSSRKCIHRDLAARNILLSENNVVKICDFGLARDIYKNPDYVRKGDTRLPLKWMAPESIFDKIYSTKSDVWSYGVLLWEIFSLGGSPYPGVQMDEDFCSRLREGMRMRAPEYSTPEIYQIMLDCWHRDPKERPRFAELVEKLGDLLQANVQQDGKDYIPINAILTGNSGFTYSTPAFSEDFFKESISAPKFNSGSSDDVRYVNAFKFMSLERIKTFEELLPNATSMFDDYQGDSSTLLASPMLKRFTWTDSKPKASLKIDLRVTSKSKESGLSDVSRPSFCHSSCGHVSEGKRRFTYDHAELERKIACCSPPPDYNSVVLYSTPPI
T1 sequence (Q02763 whole entry): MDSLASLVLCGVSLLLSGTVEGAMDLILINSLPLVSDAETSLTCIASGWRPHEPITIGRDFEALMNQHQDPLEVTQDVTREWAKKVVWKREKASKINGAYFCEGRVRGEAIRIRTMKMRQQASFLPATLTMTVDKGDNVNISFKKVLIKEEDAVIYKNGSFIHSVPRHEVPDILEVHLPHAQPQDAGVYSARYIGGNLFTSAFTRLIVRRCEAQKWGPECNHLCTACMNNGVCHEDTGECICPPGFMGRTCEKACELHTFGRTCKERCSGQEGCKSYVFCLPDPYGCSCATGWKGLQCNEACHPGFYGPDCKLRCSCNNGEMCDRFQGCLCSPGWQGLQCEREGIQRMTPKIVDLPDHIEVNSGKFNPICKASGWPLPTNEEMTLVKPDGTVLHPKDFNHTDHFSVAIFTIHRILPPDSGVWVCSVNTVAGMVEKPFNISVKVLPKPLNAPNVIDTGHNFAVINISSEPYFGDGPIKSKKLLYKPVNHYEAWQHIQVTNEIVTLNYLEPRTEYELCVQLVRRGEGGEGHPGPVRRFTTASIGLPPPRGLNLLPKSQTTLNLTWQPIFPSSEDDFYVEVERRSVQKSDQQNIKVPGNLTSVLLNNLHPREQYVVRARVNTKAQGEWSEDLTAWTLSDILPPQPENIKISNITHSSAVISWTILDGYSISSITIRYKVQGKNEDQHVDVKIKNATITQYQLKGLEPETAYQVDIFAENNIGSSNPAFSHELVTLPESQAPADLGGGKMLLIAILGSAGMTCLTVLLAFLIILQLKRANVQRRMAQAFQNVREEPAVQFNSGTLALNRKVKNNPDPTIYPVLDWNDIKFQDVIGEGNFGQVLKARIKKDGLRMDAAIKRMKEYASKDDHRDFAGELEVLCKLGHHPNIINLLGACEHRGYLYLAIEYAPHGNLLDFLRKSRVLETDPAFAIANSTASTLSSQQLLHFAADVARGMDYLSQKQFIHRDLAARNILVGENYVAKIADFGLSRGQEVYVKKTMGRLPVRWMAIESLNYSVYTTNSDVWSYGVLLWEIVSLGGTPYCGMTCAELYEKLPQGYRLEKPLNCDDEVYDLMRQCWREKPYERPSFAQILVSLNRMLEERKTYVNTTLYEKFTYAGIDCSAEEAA

| SMILES | IC50 [1] [µM] | IC50 [2] [µM] | IC50 (Angiopoietin-1 receptor [3]) [µM] | further results |
| --- | --- | --- | --- | --- |
| Cn1cnc(-c2ccccc2)c1Nc1ccnc(N)n1 | > 100 | > 100 | > 100 |  |
| Cc1nc2sccn2c1/C=C/c1ccnc(N)n1 | > 100 | 70 | > 100 |  |
| CC(C)(C)C(=O)Nc1nccc(/C=C/c2c(-c3ccccc3)nc3sccn23)n1 | 96 | 13 | 41 |  |
| Cn1cnc(-c2ccccc2)c1C(=O)Nc1ccnc(N)n1 | > 100 | > 100 | > 100 |  |
| Nc1ccnc(/C=C/c2c(-c3ccccc3)nc3sccn23)n1 | > 100 | > 100 | > 100 |  |
| Nc1nccc(/C=C/c2c(-c3ccccc3)ncn2CC(=O)O)n1 |  |  | 68 |  |
| Nc1nccc(/C=C/c2sccc2-c2ccccc2)n1 | > 100 | > 100 | > 100 |  |
| C(=C\c1c(-c2ccccc2)nc2sccn12)/c1ccncn1 | > 100 | 77 | 27 |  |
| CC(Nc1nccc(/C=C/c2c(-c3ccccc3)nc3sccn23)n1)c1ccccc1 (centres undefined) | > 100 | > 100 | > 100 |  |
| Clc1nccc(/C=C/c2c(-c3ccccc3)nc3sccn23)n1 | 66 | > 100 | 55 |  |
| Cn1cnc(-c2ccccc2)c1C1CC1c1ccnc(N)n1 (centres undefined) | > 100 | > 100 | > 100 |  |
| Cn1cnc(-c2ccccc2)c1NCCc1ccnc(N)n1 | > 100 | > 100 | > 100 |  |
| Nc1nccc(/C=C/c2[nH]ncc2-c2ccccc2)n1 | > 100 | > 100 | 64 |  |
| Nc1nccc(/C=C/c2ccsc2-c2ccccc2)n1 | > 100 | > 100 | > 100 |  |
| Cn1cnc(/C=C/c2ccnc(N)n2)c1-c1ccccc1 | > 100 | 7.8 | > 100 |  |
| Cn1c(-c2ccccc2)c(/C=C/c2ccnc(N)n2)c2ccccc21 |  |  | 83 |  |
| C(=C\c1c(-c2ccccc2)nc2sccn12)/c1ccnc(Nc2ccccc2)n1 | > 100 | > 100 | 68 |  |
| Nc1nccc(/C=C/c2c(Cl)nc3sccn23)n1 | > 100 | 31 | > 100 |  |
| Cn1cnc(-c2ccccc2)c1NC(=O)c1ccnc(N)n1 | > 100 | > 100 | > 100 |  |
| Cn1cnc(-c2ccccc2)c1CNc1ccnc(N)n1 | > 100 | > 100 | > 100 |  |

Compounds with a lower IC50 (Angiopoietin-1 receptor [3]), results first:

| IC50 [1] [µM] | IC50 [2] [µM] | IC50 (Angiopoietin-1 receptor [3]) [µM] | SMILES | further results |
| --- | --- | --- | --- | --- |
| 31 | 7 | 2.8 | Nc1nccc(/C=C/c2c(-c3ccccc3)ncn2Cc2ccccc2)n1 |  |
| 34 | 3.2 | 3.8 | Cn1cnc(-c2ccccc2)c1/C=C/c1ccnc(N)n1 | IC50 (Angiopoietin-1 receptor [4]): 0.34 µM; fraction unbound [5]: 0.099; fraction unbound [6]: 0.125; IC50 (HUVEC): > 10 µM; AUC (Mus musculus): 0.58 µM·h; IC50 [7]: 12 µM; Cmax [8]: 460 nM |
|  |  | 13 | Nc1nccc(/C=C/c2c(-c3ccc(F)cc3)nc3sccn23)n1 |  |
| 68 | 9.8 | 8.4 | Nc1nccc(/C=C/c2[nH]cnc2-c2ccccc2)n1 | IC50 (Angiopoietin-1 receptor [4]): 0.37 µM |
| > 100 | 32 | 21 | Nc1nccc(/C=C/c2c(-c3ccccc3)ncn2CCN2CCCC2)n1 |  |
| 23 | 3.2 | 2.9 | Nc1nccc(/C=C/c2c(-c3ccccc3)nc3n2CCS3)n1 |  |
| 30 | 7 | 6 | Nc1nccc(/C=C/c2c(-c3ccccc3)nc3sccn23)n1 | Cmax [9]: 290 nM |
| > 100 | 35 | 5.2 | Nc1cc(/C=C/c2c(-c3ccccc3)nc3sccn23)ncn1 |  |
| 79 | 13 | 5.6 | Nc1nccc(/C=C/c2c(-c3ccccc3)nc3ccccn23)n1 |  |
| 100 | 4.5 | 11 | CC(=O)Nc1nccc(/C=C/c2c(-c3ccccc3)nc3sccn23)n1 |  |
| 36 | 2.9 | 6.4 | Cn1cnc(-c2ccccc2)c1C#Cc1ccnc(N)n1 |  |
| 84 | 17 | 14 | CNc1nccc(/C=C/c2c(-c3ccccc3)nc3sccn23)n1 |  |
